# Results: ChEMBL document CHEMBL3997808 (J Med Chem, 2017)
# Columns and labels:
# [1] = molecular target: T1, Receptor-interacting serine/threonine-protein kinase 1 (Homo sapiens) (UniProt Q13546)
# T1 sequence (whole entry): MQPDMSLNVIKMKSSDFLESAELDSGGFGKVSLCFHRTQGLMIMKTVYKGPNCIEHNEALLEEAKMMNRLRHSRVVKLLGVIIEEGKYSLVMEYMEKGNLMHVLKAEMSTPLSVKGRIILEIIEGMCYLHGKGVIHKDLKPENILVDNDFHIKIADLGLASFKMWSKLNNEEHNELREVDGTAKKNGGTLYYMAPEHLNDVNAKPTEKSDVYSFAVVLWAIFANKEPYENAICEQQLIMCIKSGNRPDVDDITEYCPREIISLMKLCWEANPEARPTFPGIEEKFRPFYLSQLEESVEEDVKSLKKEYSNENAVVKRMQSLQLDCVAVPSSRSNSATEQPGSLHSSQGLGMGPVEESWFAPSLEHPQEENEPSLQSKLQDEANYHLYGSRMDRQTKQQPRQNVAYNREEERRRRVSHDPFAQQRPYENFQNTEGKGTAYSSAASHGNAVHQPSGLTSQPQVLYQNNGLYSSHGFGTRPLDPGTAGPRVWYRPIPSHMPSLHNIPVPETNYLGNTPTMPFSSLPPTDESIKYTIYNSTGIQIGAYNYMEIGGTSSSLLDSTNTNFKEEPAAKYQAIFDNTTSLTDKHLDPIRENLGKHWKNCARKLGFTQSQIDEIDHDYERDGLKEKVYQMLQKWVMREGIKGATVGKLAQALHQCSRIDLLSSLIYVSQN
# Mus musculus [2] = experiment: Protection against TNF-induced lethal shock in mouse assessed as reduction in body temperature loss at 10 mg/kg, po pretreated for 15 mins followed by TNF-stimulation measured after 6 hrs relative to control; format: functional; design: scale not given: the % may be the effect or the level left
# [3] = (§1) Displacement of (14-(2-{[3-({2-{[4-(cyanomethyl)phenyl]amino}-6-[(5-cyclopropyl-1H-pyrazol-3-yl)-amino]-4-pyrimidinyl}amino)propyl]amino}-2-oxoethyl)-16,16,18,18-tetramethyl-6,7,7a,8a,9,10,16,18-octahydrobenzo[2'',3'']indolizino-[8'',7'':5',6']pyrano[3',2':3,4]pyrido[1,2-a]indol-5-ium-2-sulfonate from dog RIP1 (1 to 373 residues) expressed in baculovirus infected insect cells measured for 50 mins by fluorescence polarization assay; design: species or system Canis lupus familiaris
# How it was run: (§2)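 Competitive FP binding assay in which test compounds displace a fluorescently labeled ATP-competitive ligand from RIP1.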
# Mus musculus [4] = experiment: In vivo inhibition of RIP1 in po dosed mouse model of TNF/zVAD-induced lethal shock assessed as plasma concentration required for reduction in body temperature loss pretreated for 15 mins followed by TNF-stimulation measured after 3 hrs; format: functional, organism-based
# Mus musculus [5] = experiment: Protection against TNF-induced lethal shock in mouse assessed as reduction in body temperature loss at 50 mg/kg, po pretreated for 15 mins followed by TNF-stimulation measured after 6 hrs relative to control; format: functional; design: scale not given: the % may be the effect or the level left
# [6] = as §1, with “rabbit” for “dog”, “371” for “373”; design: species or system Oryctolagus cuniculus
# How it was run: as §2
# [7] = as §1, with “mini pig” for “dog”, “375” for “373”; design: species or system Sus scrofa
# How it was run: as §2
# [8] = Inhibition of RIP1 in cynomolgus monkey whole blood assessed as reduction in TNFalpha/[…]/zVAD FMK/SMAC mimetic RMT 5265-IL-1beta production after 6 hrs by sandwich ELISA; conditions: Macaca fascicularis
# How it was run: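 Heparinized venous cynomolgus whole blood was stimulated with stocks of TNF (200 ng/mL), QVD-OPh or zVAD.fmk (400 μM) and RMT 5265 (20 μM), with stock values as printed. Compound was a 5-fold dilution series, top 5 μM, in RPMI/1% FBS/1% DMSO. Incubation was 6 h at 37 °C, 5% CO2, then PBS dilution and centrifugation. Supernatant IL-1β was read by sandwich ELISA.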
# Mus musculus [9] = experiment: Protection against TNF/zVAD-induced lethal shock in mouse assessed as reduction in body temperature loss at 50 mg/kg, po pretreated for 15 mins followed by TNF/zVAD-stimulation measured after 3 hrs relative to control; format: functional; design: scale not given: the % may be the effect or the level left
# Mus musculus [10] = experiment: Protection against TNF-induced lethal shock in mouse assessed as reduction in body temperature loss at 3 mg/kg, po pretreated for 15 mins followed by TNF-stimulation measured after 6 hrs relative to control; format: functional; design: scale not given: the % may be the effect or the level left
# Mus musculus [11] = experiment: In vivo inhibition of RIP1 in po dosed mouse model of TNF-induced lethal shock assessed as plasma concentration required for reduction in body temperature loss pretreated for 15 mins followed by TNF-stimulation measured after 6 hrs; format: functional, organism-based
# [12] = as §1, with “rat” for “dog”, “377” for “373”
# How it was run: as §2
# Mus musculus [13] = experiment: Protection against TNF/zVAD-induced lethal shock in mouse assessed as reduction in body temperature loss at 3 mg/kg, po pretreated for 15 mins followed by TNF/zVAD-stimulation measured after 3 hrs relative to control; format: functional; design: scale not given: the % may be the effect or the level left
# Mus musculus [14] = experiment: Protection against TNF/zVAD-induced lethal shock in mouse assessed as reduction in body temperature loss at 10 mg/kg, po pretreated for 15 mins followed by TNF/zVAD-stimulation measured after 3 hrs relative to control; format: functional; design: scale not given: the % may be the effect or the level left
# [15] = as §1, with “monkey” for “dog”, “379” for “373”; design: species or system Macaca mulatta
# How it was run: as §2
compound,measurement,setting,value
CN1C(=O)[C@@H](NC(=O)c2n[nH]c(Cc3ccccc3)n2)COc2ccccc21 [GSK2982772],T1/2,[1],1.87 h
same,Activity,Mus musculus [2],80%
same,IC50,[3],5000 nM
same,IC50,Mus musculus [4],3200 nM
same,Activity,Mus musculus [5],87%
same,IC50,[6],790 nM
same,IC50,[7],> 10000 nM
same,IC50,[8],4 nM
same,Activity,Mus musculus [9],93%
same,Activity,Mus musculus [10],68%
same,IC50,Mus musculus [11],1000 nM
same,IC50,[12],2000 nM
same,Activity,Mus musculus [13],13%
same,Activity,Mus musculus [14],63%
same,IC50,[15],20 nM
